Assay outcomes as filed in PubChem BioAssay.
Hits are enriched below; roughly 1.3% of the tested compounds scored in any of these assays.
RTF Ca sens inh = cardiac RTF calcium sensitivity inhibitors, primary screen, biochemical, IANBD-TnC fluorescence, EC70 calcium | Troponin I, cardiac muscle (Homo sapiens) + Troponin T, cardiac muscle (Homo sapiens) + … | IANBD-labeled cardiac RTF, Ca2+ fluorescence | inhibition, % at 7.15 µM | actives 0.12% (n = 340,000);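 active = inhibition above the mean inhibition of all tested compounds plus 3 SD, cut at about 17% in these data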;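 also: assay run at fixed EC70 calcium of 1.6 mM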
CAL PDZ FP-1 = CAL PDZ peptide-binding inhibitors, primary screen, biochemical, fluorescence polarization, Cer-tagged CAL PDZ, HTS; actives 0.02% (n = 330,000); Golgi-associated PDZ and coiled-coil motif-containing protein (Homo sapiens), Q9HD26; purified CAL PDZ, TMR-peptide fluorescence polarization, 1 h; inhibition, % at 20 µM; AID 504414, 2011;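 active = highest replicate inhibition of at least 40%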;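 also: plate controls were DMSO neutral control wells for no effect and unlabeled competitor peptide control wells for full effect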
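Material: tagged CAL PDZ domain; buffer or medium: 25 mM sodium phosphate pH 7.4, 150 mM NaCl, TCEP, IgG, Thesit; compound dosing: single point, 20 µM; schedule: 1 h incubation at room temperature before polarization reading; measured by: FP readout, S and P plane fluorescence; read-out basis: percent inhibition from loss of millipolarization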
Keap1-Nrf2 PPI = Keap1-Nrf2 protein-protein interaction inhibitors, primary screen, biochemical, fluorescence polarization, single point. Keap1 Kelch-Nrf2 peptide fluorescence polarization, 1536-well. inhibition, % at 9.4 µM. actives 0.15% (n = 340,000). AID 504523, 2011; in the data active = inhibition above about 12%;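 also: human Keap1 Kelch domain with fluorescein labeled Nrf2 9mer peptide probe; 0% = neutral control wells and 100% = peptide positive control; higher means more block of Keap1 binding to Nrf2 peptide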
Target sequence (Q14145 whole entry, looked up, the tested form may be a part): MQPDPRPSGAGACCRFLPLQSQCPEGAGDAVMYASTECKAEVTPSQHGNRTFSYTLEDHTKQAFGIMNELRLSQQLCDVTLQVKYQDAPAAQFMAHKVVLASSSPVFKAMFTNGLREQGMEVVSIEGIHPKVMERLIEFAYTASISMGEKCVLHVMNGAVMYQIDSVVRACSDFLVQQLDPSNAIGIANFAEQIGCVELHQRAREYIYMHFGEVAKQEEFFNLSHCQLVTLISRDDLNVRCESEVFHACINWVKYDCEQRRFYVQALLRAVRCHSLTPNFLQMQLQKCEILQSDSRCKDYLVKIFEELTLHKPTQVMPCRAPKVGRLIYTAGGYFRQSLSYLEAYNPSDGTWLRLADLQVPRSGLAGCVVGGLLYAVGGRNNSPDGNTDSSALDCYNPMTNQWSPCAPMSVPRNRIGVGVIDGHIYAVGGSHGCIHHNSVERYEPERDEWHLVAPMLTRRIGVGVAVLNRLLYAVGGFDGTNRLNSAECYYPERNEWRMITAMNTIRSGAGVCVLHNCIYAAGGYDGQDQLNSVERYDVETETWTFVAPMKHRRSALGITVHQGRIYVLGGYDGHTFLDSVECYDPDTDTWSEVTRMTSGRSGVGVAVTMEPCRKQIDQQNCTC
C-LANA FP = inhibitors of KSHV C-LANA binding to DNA, primary screen, biochemical, fluorescence polarization, FAM-LBS DNA, MBP-C-LANA, single point. inhibition, % at 9 µM. Kaposi's sarcoma herpesvirus LANA C-terminal domain (residues 932-1162) DNA binding. actives 0.078% (n = 340,000);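 active = highest replicate inhibition at or above 60% at 9 µM, even if other replicates fall short; inactive = all replicates below 60% inhibition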;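 also: 0% = neutral control wells and 100% = 4 µM acridine orange control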
CAL PDZ FP-2 = untagged CAL PDZ binding inhibitors, primary screen, biochemical, fluorescence polarization, HTS; Golgi-associated PDZ and coiled-coil motif-containing protein (Homo sapiens), Q9HD26; purified CAL PDZ, TMR-peptide fluorescence polarization, 1 h; inhibition, % at 24.9 µM; actives 0.92% (n = 300,000); AID 602252, 2012;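 active = mean inhibition of at least 30% with at least half of replicates also reaching 30%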;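 also: 0% = DMSO neutral control and 100% = excess unlabeled competitor peptide PRC23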
RTF Ca sens act = cardiac RTF calcium sensitivity activators, primary screen, biochemical, IANBD-TnC fluorescence, EC20 calcium. activation, % at 7.2 µM. AID 493008, 2010. actives 0.24% (n = 340,000). Troponin I, cardiac muscle (Homo sapiens) + Troponin T, cardiac muscle (Homo sapiens) + …. IANBD-labeled TnC RTF fluorescence at EC20 calcium; 0% EC20 calcium, 100% full calcium;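 active = activation above the mean over all tested compounds plus 3 SD, cut at about 30% in these data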;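 also: rise in fluorescence read as greater calcium sensitivity of cardiac thin filaments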
Keap1 TSA = Keap1 Kelch domain binders by thermal stabilisation, dose response, biophysical, thermal shift, RT-PCR instrument, cherry-pick; actives 8% (n = 400); shares compounds with Keap1-Nrf2 PPI; delta Tm; stronger effect = higher value; max delta Tm, degrees C; in the data active = max delta Tm above about 0.48 degrees C
Sypro dye melt = Sypro Orange dye melt without protein, dose response, artefact control for Keap1-Nrf2 interaction inhibitor project, biochemical, thermal shift counterscreen, cherry-pick; shares compounds with Keap1-Nrf2 PPI; Sypro Orange dye-only thermal melt, no protein, delta Tm; top dose 26 µM; delta Tm, degrees C (test concentration not listed); 140 tested, under 10 active; AID 651858, 2012;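 active = at highest dose tested, delta Tm positive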
Active calls of the source: *; i = inactive; x = no result shown; + = active, no number.

SMILES | RTF Ca sens inh | CAL PDZ FP-1 | Keap1-Nrf2 PPI | C-LANA FP | CAL PDZ FP-2 | RTF Ca sens act | Keap1 TSA | others
CN(N=Nc1cccc([N+](=O)[O-])c1)c1ccccc1 | 5 | -1 | -2 | -3 | -7 | -2 | x
N/C(Cc1cccc2ccccc12)=N\O | -13 | 1 | 17* | x | -5 | 13 | -0.14 | Sypro dye melt=-22
COc1ccc(C2C(C(=O)c3cccs3)=C(O)C(=O)N2c2nncs2)cc1 (centres undefined) | -56 | -2 | 55* | 64* | 1 | 32* | -0.13
O=C(NNC(=O)c1ccc(Br)s1)c1cccc(S(=O)(=O)N2CCCC2)c1 | 5 | 0 | -2 | 1 | 11 | -6 | x
Cc1cc2nc3c(=O)[nH]c(=S)[nH]c3nc2cc1NC(=O)C(F)(F)F | -176 | -1 | 27* | 55 | 3 | 65* | -0.07
O=C(COC(=O)COc1ccccc1)Nc1ccc(Br)cc1F | 3 | 0 | -3 | -1 | 0 | 2 | x
O=S(=O)([O-])CCC[n+]1c(SCCCS(=O)(=O)O)sc2ccc(Cl)cc21 | -6 | 0 | 21* | -1 | -4 | -4 | -0.02 | Sypro dye melt=-26
Nc1ccc2nc3c(=O)n(C4CCCCC4)c(=O)[nH]c3nc2c1 | i | -1 | 60* | 39 | 3 | 457* | -0.05 | Sypro dye melt=-34
CN(Cc1ccn[nH]1)C(=O)C1CCC(=O)N(Cc2cccc(C(F)(F)F)c2)C1 (centres undefined) | -10 | -1 | -1 | 0 | -4 | -1 | x
CCCCC(CC)C(=O)Oc1ccc(O)c(C(C)(C)C)c1 (centres undefined) | 5 | 2 | 15* | -1 | -3 | -1 | 0.05
CCCCn1c(=O)[nH]c2nc3cc(N)ccc3nc2c1=O | i | -1 | 50* | 84 | -2 | 767* | -0.04 | Sypro dye melt=-28
Cc1noc(C)c1S(=O)(=O)N(CC(=O)NCc1ccccc1)c1ccc(C(C)C)cc1 | 0 | 0 | -5 | 1 | x | 0 | x
CCC(=O)Nc1ccc(C(=O)COC(=O)Cc2ccsc2)cc1 | -4 | 0 | -7 | 1 | 4 | -1 | x
COc1cc(/C=N/NC(=O)c2cc(-c3ccco3)nc3ccccc23)cc(OC)c1O | -10 | -3 | -2 | 2 | -4 | 2 | x
O=C(NCc1ccccc1)c1ccc(NC(=O)C2CCCCC2)cc1 | -4 | -1 | -6 | 0 | -7 | -3 | x
O=C(NCc1ccc(Cl)cc1)c1cc(=O)[nH]c2ccccc12 | -4 | -1 | 59* | 2 | -2 | -2 | -0.15
O=c1ccc2cc3c4c(c2o1)CCCN4CCC3 | -245 | 0 | 38* | 46 | 5 | 129* | -0.17
O=C(CSc1nccc(=O)[nH]1)Nc1ccc(N2CCOCC2)cc1 | -7 | 1 | 1 | -1 | 0 | 0 | x
CC(C)(C)NC(=O)COC(=O)CCC(=O)c1ccc(Cl)cc1 | -4 | -1 | 2 | -1 | 3 | -5 | x
Cc1cc(Br)c(NC(=O)Cn2c([N+](=O)[O-])cnc2C)cc1C | -3 | -2 | -2 | -1 | 1 | -2 | x
CC1CCCC(NC(=O)CCNC(=O)c2ccc(Cl)cc2)C1C (centres undefined) | -4 | -3 | -3 | 0 | -4 | -3 | x
COc1ccc(C=Nc2cccnc2N)cc1 | -101 | x | 23* | 14 | -6 | 11 | -0.2
Cc1cccc(N2C(=O)c3cccc4c(N)ccc(c34)C2=O)c1 | i | 1 | 75* | 135* | 5 | + | -0.12 | Sypro dye melt=-26
Cc1ccc(C(=O)NC(C(=O)OCc2cn3cc(Cl)ccc3n2)C(C)C)cc1 (centres undefined) | -14 | 0 | -1 | -3 | -5 | 0 | x
O=C(NC(=S)Nn1cnnc1)c1ccccc1 | -8 | 0 | 2 | -1 | -5 | 2 | x
SMILES | RTF Ca sens inh | CAL PDZ FP-1 | Keap1-Nrf2 PPI | C-LANA FP | CAL PDZ FP-2 | RTF Ca sens act | Keap1 TSA | others
Cc1cccc(C)c1NC(=O)CSc1nnc(-c2ccco2)c(-c2ccco2)n1 | 8 | 0 | 46* | 105* | 2 | -12 | 0.29 | Sypro dye melt=-27
CC[C@H](C)[C@H](NC(=O)OCc1ccccc1)C(=O)OCC(=O)N1CCN(c2ccc(F)cc2)CC1 | -11 | 1 | 26* | 13 | x | 3 | -0.12 | Sypro dye melt=-26
CCSc1ccc(C(=O)Nc2cccc(C)n2)cc1[N+](=O)[O-] | -11 | 1 | -6 | -1 | -3 | 5 | x
CSc1ncccc1C(=O)OCC(=O)NC1CCCCC1 | -8 | -2 | -4 | 0 | -3 | 2 | x
CC1(C)CC(=O)C2=C(C1)OC(N)=C(C#N)C2c1ccccc1[N+](=O)[O-] (centres undefined) | -16 | -1 | 25* | 20 | -5 | 14 | -0.11
CCOc1ccccc1N(CC(=O)NC1CCCCC1)C(=O)CCC(=O)Nc1nccs1 | 1 | -3 | -8 | 1 | -6 | 5 | x
CCCCNc1c2c3c(cccc3n(C)c1=O)C(=O)c1ccccc1-2 | i | 1 | 58* | 71* | -2 | + | 0.25
Cc1ccc(NC(=O)/C(C#N)=C(\N)C(Cl)(Cl)Cl)nc1 | -23 | 1 | 38* | 34 | -3 | 7 | -0.01
CC(=O)c1ccc(S(=O)(=O)N2CCn3cccc3C2C)cc1 (centres undefined) | -7 | -1 | -3 | 3 | 1 | -2 | x
O=C(NC1CC1)c1ccc(NS(=O)(=O)c2ccc(F)cc2)cc1 | -16 | -2 | -2 | 1 | -7 | 6 | x
CN(N=Nc1ccc([N+](=O)[O-])cc1)c1ccccc1 | -8 | -1 | 113* | 101* | -4 | 511* | 0
C=CCn1c(=O)/c(=C\c2ccsc2)s/c1=C(/C#N)C(=O)NCCN1CCOCC1 | 1 | -1 | 16* | 21 | 12 | 7 | -0.17 | Sypro dye melt=-22
CCOc1cccc(C2C(C(=O)c3ccc(C)o3)=C(O)C(=O)N2c2nccs2)c1 (centres undefined) | -25 | -4 | 24* | 21 | -1 | 7 | -0.09
